PAFAH2 FP inh: PAFAH2 (human) inhibition | recombinant PAFAH2, FP-rhodamine activity probe, fluorescence polarization | inhibition, % at 3.39 µM | 340,000 compounds, 0.99% hits | AID 492956;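 active means inhibition above the mean over all tested compounds plus 3 SD, cut at about 30% in these data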;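 further: inhibitors block probe labeling of enzyme so polarization drops; 0% = enzyme with DMSO and 100% = wells lacking PAFAH2 protein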
TDP2 inh: TDP2 (human) inhibition, absorbance primary screen. recombinant TDP2, T5PNP hydrolysis, p-nitrophenol absorbance 415 nm. inhibition, % at 12.8 µM. 370,000 compounds, 0.34% hits;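 active means inhibition above the mean of all tested compounds plus 3 SD, set per campaign, cut at about 25% in these data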;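 further: 0% = DMSO with enzyme and 100% = buffer with substrate but no TDP2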
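System: recombinant human TDP2 / Amount: 120 nM TDP2 per well / Also added: 5 mM T5PNP chromogenic substrate / Doses: 12.8 µM single point, 1% DMSO / Incubation: 2 h at 37 °C / Detection: p-Nitrophenol epi absorbance / Evaluation: % inhibition relative to enzyme-containing and enzyme-free wells / Repeats: singlicate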
Apaf-1 inh: blocks human Apaf-1 apoptosome activity; O14727; reconstituted apoptosome caspase-3 activity, DEVD-Rh110 fluorescence; inhibition, % at 20 µM; 330,000 compounds, 0.71% hits; active means inhibition of at least 40% at 20 µM;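 further: plate controls were DMSO wells for no effect and DEVD-CHO caspase inhibitor wells for full effect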
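Material: biochemical Apaf-1 apoptosome reconstitution. Medium: Hepes buffer, pH 7.5. Also added: cytochrome c activation, bis-DEVD rhodamine 110 substrate. Timing: 30 min compound preincubation, 50 min activation, room temperature. Measured by: rhodamine 110 fluorescence at Ex 480/Em 540 nm.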
PAFAH1B2 inh: blocks human PAF acetylhydrolase 1b catalytic subunit 2; recombinant PAFAH1B2, FP-rhodamine activity probe, fluorescence polarization; inhibition, % at 3.39 µM; 340,000 compounds, 1.2% hits; AID 492953;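 active means inhibition above the mean of all tested compounds plus 3 SD, cut at about 24% in these data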;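 further: 0% = enzyme with DMSO and 100% = wells lacking PAFAH1B2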
Target sequence (P68402 whole entry, looked up): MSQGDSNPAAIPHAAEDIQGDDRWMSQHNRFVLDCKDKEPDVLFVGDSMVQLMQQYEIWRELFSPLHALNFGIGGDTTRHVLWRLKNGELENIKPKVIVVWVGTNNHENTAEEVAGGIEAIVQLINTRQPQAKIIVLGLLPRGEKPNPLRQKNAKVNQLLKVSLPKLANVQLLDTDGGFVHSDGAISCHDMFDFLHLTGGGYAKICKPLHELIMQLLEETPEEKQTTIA
PAFAH1B3 FP inh: inhibitors of human PAFAH1B3 | Q15102 | recombinant PAFAH1B3, FP-rhodamine probe, fluorescence polarization | inhibition, % at 3.39 µM | 340,000 compounds, 0.28% hits | AID 492972;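 active means inhibition above the screen-wide average of all tested compounds plus 3 SD, cut at about 25% in these data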;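 further: 0% = enzyme with DMSO only and 100% = wells lacking PAFAH1B3 protein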
Target sequence (Q15102 whole entry, looked up): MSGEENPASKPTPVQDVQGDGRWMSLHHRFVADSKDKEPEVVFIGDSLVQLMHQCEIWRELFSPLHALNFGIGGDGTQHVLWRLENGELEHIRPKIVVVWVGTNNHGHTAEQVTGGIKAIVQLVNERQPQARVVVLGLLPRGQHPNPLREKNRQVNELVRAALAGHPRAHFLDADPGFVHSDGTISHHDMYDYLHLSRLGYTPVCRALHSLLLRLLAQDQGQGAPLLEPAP
PAFAH2 FP conf: confirmation of human PAFAH2 inhibitors. shares compounds with PAFAH2 FP inh. 2,300 compounds, 65% hits. inhibition, % at 3.39 µM. recombinant PAFAH2, FP-rhodamine activity probe, fluorescence polarization;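 active means mean inhibition over three repeats above a set limit taken from the earlier primary screen, cut at about 30% in these data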;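 further: inhibitor blocks binding of rhodamine activity probe so polarization falls; 0% = enzyme with DMSO and 100% = wells lacking PAFAH2 protein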
* hit, by the source's call. Rows were chosen to be rich in hits. Some 2.3% of all compounds tested hit in one or more screens of this group.

What do the screens show for `Cc1ccc(NC(=O)Cc2nc(COC(=O)Cc3cccc(C(F)(F)F)c3)cs2)cc1`?
PAFAH2 FP inh: 47.2*; TDP2 inh: -11.8; Apaf-1 inh: 16.0; PAFAH1B2 inh: 10.3; PAFAH1B3 FP inh: -2.1; PAFAH2 FP conf: 1.2

What do the screens show for `COc1ccc(NC(=O)C(=O)NCCC2CCCCN2S(=O)(=O)c2cccs2)cc1` (stereo unspecified)?
PAFAH2 FP inh: 12.4; TDP2 inh: -0.4; Apaf-1 inh: 7.7; PAFAH1B2 inh: 7.1; PAFAH1B3 FP inh: 0.1

Results for Nc1c(C(=O)NCCN2CCOCC2)c2nc3ccccc3nc2n1CCc1ccccc1 ?
PAFAH2 FP inh: -5.3; TDP2 inh: 0.7; Apaf-1 inh: 19.7; PAFAH1B2 inh: 4.5; PAFAH1B3 FP inh: 1.8

What do the screens show for `COc1ccc(C(=O)OCC(=O)NC23CC4CC(CC(C4)C2)C3)c(OC)c1OC`?
PAFAH2 FP inh: 86.4*; TDP2 inh: -7.4; Apaf-1 inh: 3.2; PAFAH1B2 inh: 11.2; PAFAH1B3 FP inh: 10.2; PAFAH2 FP conf: 85.6*

What do the screens show for `Cc1ccc(S(=O)(=O)N(C)C)cc1NC(=O)COC(=O)c1ccc(Cl)cc1`?
PAFAH2 FP inh: 35.2*; TDP2 inh: -18.1; Apaf-1 inh: -3.2; PAFAH1B2 inh: 5.9; PAFAH1B3 FP inh: 9.6; PAFAH2 FP conf: 25.8

How did CN(C)S(=O)(=O)c1cccc(COC(=O)c2ccc3c(c2)OCO3)c1 do in these assays?
PAFAH2 FP inh: 31.0*; TDP2 inh: -3.3; Apaf-1 inh: 9.7; PAFAH1B2 inh: 2.9; PAFAH1B3 FP inh: 3.4; PAFAH2 FP conf: 25.1

Results for Cc1ccc(S(=O)(=O)N(C)C)cc1NC(=O)COC(=O)C1CC1 ?
PAFAH2 FP inh: 43.0*; TDP2 inh: 3.0; Apaf-1 inh: -9.5; PAFAH1B2 inh: 0.7; PAFAH1B3 FP inh: -1.2; PAFAH2 FP conf: 34.0*

Results for CN1C2=N[C@@H](c3ccccc3)CC(=O)N2/C(=C\c2ccccc2)[C@H]1c1ccccc1 ?
TDP2 inh: -12.6

How did CCN(CC)S(=O)(=O)c1ccc2c(c1)nc(CCC(=O)OCC(=O)Nc1cc(Cl)cc(Cl)c1)n2C do in these assays?
PAFAH2 FP inh: 73.1*; TDP2 inh: 1.9; Apaf-1 inh: 14.1; PAFAH1B2 inh: -3.7; PAFAH1B3 FP inh: -14.7; PAFAH2 FP conf: 83.5*

What do the screens show for `COc1cccc(CN(C)C(=O)c2cccc(S(=O)(=O)NCc3ccccc3)c2)c1OC`?
PAFAH2 FP inh: 2.3; TDP2 inh: -6.3; Apaf-1 inh: 11.1; PAFAH1B2 inh: 5.9; PAFAH1B3 FP inh: 6.7

What do the screens show for `CN(C)c1ccc(N=Cc2nc(-c3ccccc3)oc2OC(=O)c2ccccc2)cc1`?
PAFAH2 FP inh: 4.8; TDP2 inh: 2.8; Apaf-1 inh: 2.7; PAFAH1B2 inh: 4.4; PAFAH1B3 FP inh: 0.4

Results for C/C(=N/OC(=O)CC(C)C)c1cc(-c2ccc(Cl)cc2)no1 ?
PAFAH2 FP inh: 56.8*; TDP2 inh: 0.0; Apaf-1 inh: -13.0; PAFAH1B2 inh: -0.5; PAFAH1B3 FP inh: 9.1; PAFAH2 FP conf: 45.3*

How did O=C(COC(=O)/C=C/c1ccccc1Cl)NC1CCCCCC1 do in these assays?
PAFAH2 FP inh: 71.7*; TDP2 inh: 9.8; Apaf-1 inh: 6.3; PAFAH1B2 inh: -0.9; PAFAH1B3 FP inh: 6.3; PAFAH2 FP conf: 74.5*

How did C=CCNC(=O)Nc1ccc2c(c1)[C@@]1(CC(=O)N(CC(C)C)C1c1ccccc1)C(=O)N2C (stereo partly specified) do in these assays?
TDP2 inh: 4.4

What do the screens show for `CN1CCN(c2ccc(-c3cccc(NC(=O)COc4ccc(Cl)cc4)c3)nn2)CC1`?
PAFAH2 FP inh: -1.5; TDP2 inh: 7.7; Apaf-1 inh: 36.5; PAFAH1B2 inh: 1.2; PAFAH1B3 FP inh: -0.4

What do the screens show for `CC(=O)c1ccc(O)c(CC=C(C)C)c1O`?
PAFAH2 FP inh: -4.7; TDP2 inh: 6.3; Apaf-1 inh: 12.5; PAFAH1B2 inh: -2.3; PAFAH1B3 FP inh: 7.2

Results for O=C(N/N=C/c1cccc(Cl)c1)C(c1ccncc1)N1CCOCC1 (stereo unspecified) ?
PAFAH2 FP inh: 50.5*; TDP2 inh: 2.8; Apaf-1 inh: -2.9; PAFAH1B2 inh: 2.8; PAFAH1B3 FP inh: 1.9; PAFAH2 FP conf: 40.7*
